Compound activity: PubChem, several laboratories
In the library only some 2.7% were active in any assay of this set; here they are far more common.
Rpn11 block – Rpn11 (PSMD14) deubiquitinase inhibitors, primary screen, biochemical, fluorescence polarization, uHTS. 26S proteasome non-ATPase regulatory subunit 14 (Homo sapiens), O00487. human 26S proteasome, Ub4-pepOG fluorescence polarization; 20S core pre-blocked with epoxomicin. inhibition, % at 20 µM. actives 0.59% (n = 360,000). AID 588493, 2011;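 active = inhibition at 20 µM, scaled to each plate's controls, above about 33%, limit read from the data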
Target sequence (O00487 whole entry, looked up): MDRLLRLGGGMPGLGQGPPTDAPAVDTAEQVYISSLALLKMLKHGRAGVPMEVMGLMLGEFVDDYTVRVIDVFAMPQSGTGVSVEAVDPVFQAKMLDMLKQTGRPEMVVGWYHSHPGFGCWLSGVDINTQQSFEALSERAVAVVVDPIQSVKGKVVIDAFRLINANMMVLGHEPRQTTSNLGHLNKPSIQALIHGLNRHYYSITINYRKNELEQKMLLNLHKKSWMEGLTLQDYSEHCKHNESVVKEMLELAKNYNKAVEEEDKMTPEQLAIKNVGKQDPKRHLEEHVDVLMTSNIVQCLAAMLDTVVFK
PP1 counter – PP1-alpha phosphatase inhibitors, primary screen, counter-screen for PP5 inhibitor project, biochemical, fluorescence, OMFP substrate, single point; Serine/threonine-protein phosphatase PP1-alpha catalytic subunit (Homo sapiens), P62136; purified PP1alpha; inhibition, % at 6.7 µM; actives 0.9% (n = 320,000); AID 2235, 2010;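 active = inhibition above the mean inhibition of all tested compounds plus 3 SD, computed separately for each screening campaign, cut at about 15% in these data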
Target sequence (P62136 whole entry, looked up): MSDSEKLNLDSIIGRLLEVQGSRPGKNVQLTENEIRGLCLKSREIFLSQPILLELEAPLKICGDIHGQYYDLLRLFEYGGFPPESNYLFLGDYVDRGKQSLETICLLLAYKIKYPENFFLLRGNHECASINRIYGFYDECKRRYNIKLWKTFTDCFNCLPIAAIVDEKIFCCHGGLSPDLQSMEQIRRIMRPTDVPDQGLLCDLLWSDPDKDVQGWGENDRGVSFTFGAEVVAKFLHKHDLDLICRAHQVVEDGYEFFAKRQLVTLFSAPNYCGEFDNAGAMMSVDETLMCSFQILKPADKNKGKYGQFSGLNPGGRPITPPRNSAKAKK
CSN inh – inhibitors of CSN-mediated cullin deneddylation, primary screen, biochemical, fluorescence polarization, uHTS; COP9 signalosome complex subunit 5 (Homo sapiens), Q92905; Purified CSN, SCF-Nedd8-OG deneddylation; inhibition, % at 12.5 µM; actives 0.38% (n = 360,000);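 active = pattern-corrected inhibition above about 35%, with an unprinted fluorescence ratio check between 0.5 and 1.5, limit read from the data, passing the limit was not always enough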
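Test system: Human Csn5 produced in HEK293T cells | Compound: 12.5 µM single point | Times: 90 min, room temperature | Signal: Fluorescence polarization readout | Read-out basis: % inhibition of substrate cleavage by Csn5 | Controls: no-enzyme wells high, enzyme-with-substrate wells low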
HNF4A DNA FP – change in binding of human HNF4A to DNA, primary screen, biochemical, fluorescence polarization, FITC-DNA | Hepatocyte nuclear factor 4-alpha (Homo sapiens), P41235 | 1 h | actives 0.3% (n = 360,000) | activity change, % at 10 µM; in the data active = activity change above about 30%, passing the limit was not always enough
NadD block – inhibitors of S. aureus NadD, primary screen, biochemical, colorimetric, uHTS; Nicotinate-nucleotide adenylyltransferase NadD (Staphylococcus aureus N315); purified NadD enzyme, colorimetric absorbance read-out; inhibition, % at 20 µM; actives 0.78% (n = 360,000); AID 602399, 2012; in the data active = inhibition above about 26%
TPT1 inh – Candida albicans TPT1 enzyme inhibitors, primary screen, biochemical, fluorescence polarization | tRNA 2'-phosphotransferase TPT1 (Candida albicans SC5314) | recombinant caTPT1, FP RNA substrate dephosphorylation | inhibition, % at 5 µM | actives 0.81% (n = 300,000) | AID 1962, 2009;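 active = inhibition above the mean of all tested compounds plus 3 SD, set per screening campaign, cut at about 24% in these data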
Rpn11 confirm – Rpn11 (PSMD14) deubiquitinase inhibitors, confirmation, biochemical, fluorescence polarization, single concentration; shares compounds with Rpn11 block; purified human 26S proteasome, Ub4-pepOG fluorescence polarization; proteasome pretreated with epoxomicin; inhibition, % at 20 µM; actives 29% (n = 1,900); AID 602318, 2012
MMP-2 counter – MMP-2 enzyme inhibition, confirmation, counter-screen for RPN11 inhibitor project, biochemical, fluorescence, single concentration | inhibition, % at 20 µM | recombinant MMP-2, FRET peptide cleavage fluorescence | actives 4% (n = 1,900) | AID 602330, 2012 | shares compounds with Rpn11 block;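 note: human MMP-2 activated beforehand with APMA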
Thrombin FP – bovine thrombin protease inhibition, confirmation, counter-screen for Rpn11 inhibitor project, biochemical, fluorescence polarization, single concentration | shares compounds with Rpn11 block | bovine thrombin cleavage of Ub4-pepOG | inhibition, % at 20 µM | actives 13% (n = 1,900) | AID 602333, 2012;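 active = mean inhibition at least 40% at 20 µM, or signal 3 deviations below plate average, so some actives read negative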
Each line names hits and unclear results; the compound was inactive in the other large screens (follow-up assays come after a bar, where shown). Cut-off read from the data, not from the text of the source, unless noted: active = inhibition above about 40%; inactive = the rest.

CCN(CC)c1cc(C(F)(F)F)nc(-c2ccccn2)n1	Rpn11 block 144 | Rpn11 confirm inactive | MMP-2 counter inactive | Thrombin FP inactive
C=C(C)CNC(=S)Nc1cccc2cnccc12	none
CCOC(=O)c1c(C)[nH]c(C(=O)N/N=C/c2cccc(OC)c2)c1C	none
COc1cccc(C(=O)Nc2cccc(-c3ccccc3)c2)c1	Rpn11 block 49 | Rpn11 confirm inactive | MMP-2 counter inactive | Thrombin FP inactive
COc1ccc(-c2csc3nc(C(C)(C)C)oc(=O)c23)cc1OC	none
NC(=O)c1cc2ccccc2o/c1=N/NC(=O)c1cccs1	none
O=C(O)c1ccc(/C=C/c2nc3sc4c(c3c(=O)[nH]2)CCC4)cc1	Rpn11 block 73 | Rpn11 confirm 91 | MMP-2 counter inactive | Thrombin FP 40
CC1=C(C(=O)N2CCOCC2)CC(CC(=O)NCc2cccs2)C(=O)N1Cc1ccccc1 (centres undefined)	none (no result: PP1 counter, TPT1 inh)
COc1ccc(/C=C/C(=O)c2ccc(OC)cc2OC)cc1	none
Cc1ccc(Sc2ncccc2C(=O)N(C)Cc2cccs2)c(C)c1	none
COc1ccc(NC(=O)COC(=O)c2ccc(-n3cnnn3)cc2)c([N+](=O)[O-])c1	none (no result: TPT1 inh)
CN(C)C(=O)CCSc1nnc(-c2ccco2)o1	Rpn11 block 32 | Rpn11 confirm inactive | MMP-2 counter inactive | Thrombin FP inactive
COc1ccc(COc2ccsc2C(=O)Nc2ccc(Cl)c(Cl)c2)cc1	Rpn11 block 44 | Rpn11 confirm inactive | MMP-2 counter inactive | Thrombin FP inactive
O=C1c2cc(Cl)ccc2OC2(CCNCC2)C12CC(c1ccccc1)=NO2 (centres undefined)	none
CCn1c(SCC(=O)Nc2cccc(NC(C)=O)c2)nnc1-c1ccco1	none
O=C(Nc1ccccc1)N1CCC(C(=O)N2CCCC(C(F)(F)F)C2)CC1 (centres undefined)	none
CCN(CC)c1ccc(/C=N/NC(=O)c2cccc(S(=O)(=O)Nc3ccccc3OC)c2)cc1	Rpn11 block 50 | Rpn11 confirm 57 | MMP-2 counter inactive | Thrombin FP inactive
Nc1cccn2c(-c3ccc(Cl)c(Cl)c3)cnc12	Rpn11 block 53.8 | Rpn11 confirm inactive | MMP-2 counter inactive | Thrombin FP inactive
c1ccc(-c2csc(Nc3ccc4c(c3)OCCO4)n2)cc1	none
O=C1C(=Cc2cn(-c3ccccc3)nc2-c2ccc(OCc3ccccc3F)cc2)SC(=S)N1CCS(=O)(=O)O	Rpn11 block 83, NadD block 30 (no result: PP1 counter, TPT1 inh) | Rpn11 confirm 103 | MMP-2 counter 58 | Thrombin FP 163
Cc1nnc(N/N=C\c2ccc(-c3ccccc3[N+](=O)[O-])o2)n1N	Rpn11 block 64.7 | Rpn11 confirm inactive | MMP-2 counter inactive | Thrombin FP inactive
O=C(Nc1ccc(N2CCCC2)cc1)c1ccc(Cl)cc1Cl	none
O=C(CCNS(=O)(=O)c1cccs1)NCc1cccs1	Rpn11 block 110 | Rpn11 confirm inactive | MMP-2 counter inactive | Thrombin FP inactive
O=C(Nc1cccnc1)c1cccc(-c2cc3ccccc3oc2=O)c1	Rpn11 block 134 | Rpn11 confirm 115 | MMP-2 counter inactive | Thrombin FP inactive
O=C(CSc1nnc(-c2ccco2)o1)c1ccc([N+](=O)[O-])cc1	Rpn11 block 36 | Rpn11 confirm inactive | MMP-2 counter inactive | Thrombin FP inactive
COc1ccc(C(=O)NNC(=O)c2ccc3ccccc3n2)cc1	none (no result: TPT1 inh)
Fc1ccccc1NC(=S)NN(Cc1ccccc1)c1ccccc1	Rpn11 block 111, HNF4A DNA FP 38 | Rpn11 confirm inactive | MMP-2 counter 46 | Thrombin FP inactive
Cc1cccc(-c2nnc(SCC(=O)N3c4ccccc4CCc4ccccc43)n2C)c1	none
CCOc1ccc2nc(SCC(=O)NNC(=O)c3ccco3)c(C)cc2c1	none
CCc1ccc2c(c1)NC(=O)C2(C)Cc1ccccc1 (centres undefined)	none (no result: PP1 counter, TPT1 inh)
NS(=O)(=O)c1ccc(N/C=C\C(=O)c2ccc3ccccc3c2)cc1	Rpn11 block 45 | Rpn11 confirm 67 | MMP-2 counter inactive | Thrombin FP inactive
Clc1ccc(OCCCCSc2ncccn2)cc1	none
CN(CC1CCCO1)S(=O)(=O)c1ccc(C(=O)Nc2nnc(-c3ccccc3)o2)cc1 (centres undefined)	none
Cc1ccc(C)c(OCCC(=O)OCC(=O)NCCc2ccc(S(N)(=O)=O)cc2)c1	none
O=C(N/N=C/c1cc(Cl)cc([N+](=O)[O-])c1O)c1ccccc1NS(=O)(=O)c1cccs1	Rpn11 block 41.2 | Rpn11 confirm 129.1 | MMP-2 counter inactive | Thrombin FP inactive
Cc1ccc(OCC(=O)NNC(=O)CSc2ncnc3sc(C)c(C)c23)cc1	Rpn11 block 116, CSN inh 38 | Rpn11 confirm 57 | MMP-2 counter 68 | Thrombin FP inactive
CCN(C(=S)Nc1cccc2ccccc12)c1ccccc1	none (no result: PP1 counter, TPT1 inh)
CCCc1ccc(S(=O)(=O)N/N=C(/C)c2ccc3c(c2)OCO3)cc1	none (no result: PP1 counter, TPT1 inh)
CCOC(=O)CSc1cccc2cccnc12	Rpn11 block 63 | Rpn11 confirm inactive | MMP-2 counter inactive | Thrombin FP inactive
CSCCC(NC(=O)c1ccccc1)C(=O)NNC(=O)c1csc(N2CCOCC2)n1 (centres undefined)	none
CCNc1nc(Cl)nc(NCc2ccccc2)n1	Rpn11 block 68 | Rpn11 confirm inactive | MMP-2 counter inactive | Thrombin FP inactive
CCOC(=O)CSc1nnc(-c2cc(OC)c(OC)c(OC)c2)o1	none
